Measurements as given in PMC7172891 (Peptides, 2008).

Columns and labels:
HSV-1 = HSV-1 virus entry assay: plaque inhibition on Vero cells; format: cell-based; conditions: for inhibition of HSV-1 infectivity, cell pre-exposure: peptide 250 μM, Vero cells treated with peptide before viral challenge; for activity in dose-dependent inhibition assay of HSV entry: co-treatment, up to 500 μM, Vero cells
[1] = PC/Chol (1:1) LUV, probe dilution assay; cited from earlier work
HIV-1 = conditions: cited from earlier work
[2] = tested on: parainfluenza-2 virus (PIV-2); assay: Inhibition of PIV-2 infectivity, co-exposure mode; format: cell-based; conditions: peptide 250 and 500 μM
Outline: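 Co-exposure: cells and virus inoculum incubated together with peptide for 45 min at 37 °C. Non-penetrated virus inactivated with low-pH citrate buffer. Cells then held 48 h at 37 °C in DMEM with CMC, and plaques counted. Run in triplicate. Percent inhibition calculated against no-peptide control, with standard deviations; scrambled peptides run in parallel.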

[3] = Circular dichroism: helix content and oligomeric state; format: physicochemical; conditions: for ratio θ222/θ208 (monomer about 0.8, oligomer above 1.0) / percentage of helix (CD, ellipticity at 222 nm): peptide 20 μM
Outline: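 CD spectra at room temperature in 1.0 or 0.1 cm quartz cells. Peptide 20 μM titrated in varying % TFE; 5–200 μM series in buffer, 20% TFE and […]. For lipid samples, peptide in TFE was mixed with lipid in chloroform, dried, lyophilised and rehydrated in water to 0.9 mM final lipid. Scans averaged (three, 260–195 nm), blank-corrected, converted to MRE.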

[4] = Native gel electrophoresis: oligomeric state of peptides; format: physicochemical; conditions: without SDS and with 4 mM and 5 mM SDS
Outline: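 Peptide solution (1 mM in phosphate buffer pH 7.3, before mixing) incubated alone or with 4 or 5 mM SDS for 5 min at 25 °C. Non-denaturing PAGE with 4% stacking and 12% separating gel, run 2.5 h at constant 30 mA. Bands visualised with Coomassie R-250.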

[5] = Solubility / precipitation observations; format: physicochemical

Substance: AAHLIDALYAEFLGGRVLTTPVVHRALFYASAVLRQPFLAGVPSA [gH493–537]
- inhibition of HSV-1 infectivity, post-exposure treatment (HSV-1; peptide 250 μM added after 45 min infection of Vero cells): not active
- inhibition of HSV-1 infectivity, cell pre-exposure (HSV-1): not active
- ability to induce fusion of vesicles (lipid mixing), previously reported [1]: able to induce fusion

Substance: Enfuvirtide
- inhibition of HIV-1 (HIV-1): active at low nanomolar concentration

Substance: GLASTLTRWAHYNALIRAF [gH626–644]
- inhibition of HSV-1 infectivity, cell pre-exposure (HSV-1): partially inhibit viral entry
- effect on parainfluenzavirus-2 (PIV-2) infectivity [2]: none of these peptides exerted any significant effect
- ratio θ222/θ208 (monomer about 0.8, oligomer above 1.0) ([3]; 20% TFE, TFE titration): approximately 1.05
- helicity (CD, ellipticity at 222 nm) ([3]; 20% TFE, peptide 5 μM): about 19%
- percentage of helix (CD, ellipticity at 222 nm) ([3]; 20% TFE, room temperature): 27%
- ratio θ222/θ208 over peptide concentration ([3]; 20% TFE, peptide 5–200 μM): around 1
- concentration at which the peptide already oligomerises (CD) ([3]; CD data): 50 µM
- conformation in buffer solution (CD) ([3]; buffer solution, spectra unaltered over 5–200 μM): random coil conformation
- ratio θ222/θ208 (monomer about 0.8, oligomer above 1.0) ([3]; higher percentages of TFE): 0.76
- percentage of helix (CD, ellipticity at 222 nm) ([3]; increasing (higher) concentrations of TFE): approximately 35%
- oligomer order in NATIVE-PAGE [4]: forms higher order oligomers compared to gH493–512
- precipitation in inhibition experiments ([5]; 500 μM): probably indicating a precipitation of the peptide at this concentration
- precipitation / macroscopic aggregation ([5]; in presence of membranes, concentrations assayed in CD studies (5–200 μM)): did not precipitate or otherwise form macroscopic aggregates
- ability to induce fusion of vesicles (lipid mixing), previously reported [1]: able to induce fusion

Substance: RLTGLLATSGFAFVNAAHANGAVCLSDLLGFLAHSRALAG [gH381–420]
- activity in dose-dependent inhibition assay of HSV entry (HSV-1): non-significant activity
- ability to induce fusion of vesicles (lipid mixing), previously reported [1]: able to induce fusion

Substance: TWLATRGLLRSPGRYVYFSPSASTWPVGIWTTGELVLGCDAAL [gH220–262]
- activity in dose-dependent inhibition assay of HSV entry (HSV-1): non-significant activity
- ability to induce fusion of vesicles (lipid mixing), previously reported [1]: able to induce fusion
